# Published values of several laboratories.
# Each line is one published result; the experiments were not run side by side.
# Target: Phosphatidylinositol 4,5-bisphosphate 3-kinase catalytic subunit gamma isoform (PIK3CG, Homo sapiens, UniProt P48736)
Compound,read-out,mode,technique,tested at,endpoint,result
C[C@H]1CC[C@H](n2c3cnccc3c3cnc(Nc4ccc5c(n4)CCN(C(=O)CO)C5)nc32)CC1,cell-free assay,,,1 µM,remaining signal,47%
C#Cc1cnc(Nc2ccnc(CO)c2)nc1Nc1ccccc1S(C)(=O)=NC#N (stereo not shown),cell-free assay,,,1 µM,remaining signal,15%
Cc1nc(NC(=O)N2CCC[C@H]2C(N)=O)sc1-c1ccnc(C(C)(C)C(F)(F)F)c1,enzyme activity,inhibitor,ADP detection,10 µM,inhibition,73.3%
COc1ccc2[nH]c3c4[nH]c5ccc(OC)cc5c4c4c(c3c2c1)C(=O)NC4=O,binding,,,1 µM,remaining binding,87%
N#Cc1ccc(NC(=O)Nc2ccccc2)cc1,cell-free assay,,competition with immobilised ligand,25 µM,remaining binding,77%
CO[C@@H]1[C@H](N(C)C(=O)c2ccccc2)C[C@H]2O[C@]1(C)n1c3ccccc3c3c4c(c5c6ccccc6n2c5c31)C(=O)NC4,enzyme activity,inhibitor,,1 µM,inhibition,34%
CCCCC(=O)Nc1ccc(-c2ccc3ncn(CCC)c(=O)c3c2)cn1,binding,,competition with immobilised ligand,0.5 µM,remaining binding,100%
C1=C/COCc2cc(ccc2OCCN2CCCC2)Nc2nccc(n2)-c2cccc(c2)COC/1,binding,,,0.1 µM,remaining binding,4.3%
CC#CC(=O)N1CCC[C@H]1c1nc(-c2ccc(C(=O)Nc3ccccn3)cc2)c2c(N)nccn12,enzyme activity,inhibitor,,1 µM,inhibition,0%
COc1ccc2oc(-c3ccc4nc(N)oc4c3)c/c(=N\c3ccccc3NC(=O)CCN)c2c1,enzyme activity,inhibitor,,1 µM,remaining activity,98%
